In ChEMBL document CHEMBL1129929, “Analogues of methotrexate in rheumatoid arthritis. 1. Effects of 10-deazaaminopterin analogues on type II collagen-induced arthritis in mice” (J Med Chem, 1997):

Legend:
Mus musculus [1] = assay: Tested for antiinflammatory activity on mouse type II collagen arthritis as Paw swelling* of all animals in each group on day 30 at intraperitoneal dose of 12 mg/kg; format: functional
Outline: (§1)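 DBA/1 mice immunized with bovine type II collagen (Courtenay method, modified), antigen booster at day 21. Compounds given ip from 2 days before the first collagen challenge, then every 2 days. Hind paw dimensions (mm) measured for both limbs of all animals, expressed as mean ± SD. Eight mice per dose; untreated controls pooled from four experiments (48 animals).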

Mus musculus [2] = assay: Tested for antiinflammatory activity on mouse type II collagen arthritis as Paw swelling* of all animals in each group on day 44 at intraperitoneal dose of 12 mg/kg; d means 3 animals died; format: functional, organism-based; design: dose 12 mg/kg; outline: as §1
Mus musculus [3] = assay: Incidence of disease(mouse type II collagen arthritis) was scored as the percentage of animals within each experimental group that exhibited joint or limb inflammation on day 23 at intraperitoneal dose of 12 mg/kg (1 animal died); format: functional
Outline: (§2)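 DBA/1 mice immunised with bovine type II collagen, booster at day 21 (modified Courtenay model). Compound given intraperitoneally from 2 days before the first collagen challenge, then every 2 days. Incidence is the percentage of animals per group showing joint or limb inflammation, scored visually on days 23, 30, 37 and 44.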

Mus musculus [4] = assay: Incidence of disease(mouse type II collagen arthritis) was scored as the percentage of animals within each experimental group that exhibited joint or limb inflammation on day 44 at intraperitoneal of dose 12 mg/kg; d means 3 animals died; format: functional, organism-based; design: dose 12 mg/kg; settings: at 12 mg/kg
Outline: (§3)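 DBA/1 mice were immunized with bovine type II collagen (modified Courtenay method), with a collagen booster on day 21. Compounds were given ip starting 2 days before the first collagen challenge and every 2 days thereafter. Incidence was the percentage of animals per group with joint or limb inflammation, scored on days 23, 30, 37 and 44.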

Mus musculus [5] = assay: Tested for antiinflammatory activity on mouse type II collagen arthritis as Paw swelling* of all animals in each group on day 23 at intraperitoneal dose of 12 mg/kg; format: functional; outline: as §1
Mus musculus [6] = assay: Incidence of disease(mouse type II collagen arthritis) was scored as the percentage of animals within each experimental group that exhibited joint or limb inflammation on day 37 at intraperitoneal of dose 12 mg/kg (1 animal died); format: functional; outline: as §2
Mus musculus [7] = assay: Incidence of disease(mouse type II collagen arthritis) was scored as the percentage of animals within each experimental group that exhibited joint or limb inflammation on day 30 at intraperitoneal of dose 12 mg/kg (1 animal died); format: functional; outline: as §2
Mus musculus [8] = assay: Tested for antiinflammatory activity on mouse type II collagen arthritis as Paw swelling* of all animals in each group on day 37 at intraperitoneal dose of 12 mg/kg; format: functional; outline: as §1
Mus musculus [9] = assay: Incidence of disease(mouse type II collagen arthritis) was scored as the percentage of animals within each experimental group that exhibited joint or limb inflammation on day 23 at intraperitoneal dose of 12 mg/kg; format: functional; outline: as §3
Mus musculus [10] = assay: Tested for antiinflammatory activity on mouse type II collagen arthritis as Paw swelling* of all animals in each group on day 23 at intraperitoneal dose of 18 mg/kg; format: functional; outline: as §1
Mus musculus [11] = assay: Tested for antiinflammatory activity on mouse type II collagen arthritis as Paw swelling* of all animals in each group on day 44 at intraperitoneal dose of 12 mg/kg; format: functional; outline: as §1
Mus musculus [12] = assay: Tested for antiinflammatory activity on mouse type II collagen arthritis as Paw swelling* of all animals in each group on 30 at intraperitoneal dose of 18 mg/kg; format: functional
Outline: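 DBA/1 mice were challenged with bovine type II collagen and boosted on day 21. Dosing was ip from 2 days before the initial challenge, then every 2 days, with eight animals per dose. Hind paw dimensions (mm) were measured for both limbs of all animals and given as mean ± SD. Untreated controls were pooled from four experiments (48 animals).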

Mus musculus [13] = assay: Incidence of disease(mouse type II collagen arthritis) was scored as the percentage of animals within each experimental group that exhibited joint or limb inflammation on day 30 at intraperitoneal of dose 12 mg/kg; format: functional; outline: as §3
Mus musculus [14] = assay: Tested for antiinflammatory activity on mouse type II collagen arthritis as Paw swelling* of all animals in each group on day 44 at intraperitoneal dose of 18 mg/kg; format: functional; outline: as §1
Mus musculus [15] = assay: Incidence of disease(mouse type II collagen arthritis) was scored as the percentage of animals within each experimental group that exhibited joint or limb inflammation on day 37 at intraperitoneal of dose 12 mg/kg; format: functional; outline: as §3
Mus musculus [16] = assay: Tested for antiinflammatory activity on mouse type II collagen arthritis as Paw swelling* of all animals in each group on day 37 at intraperitoneal dose of 18 mg/kg; format: functional; outline: as §1
Mus musculus [17] = assay: Incidence of disease(mouse type II collagen arthritis) was scored as the percentage of animals within each experimental group that exhibited joint or limb inflammation on day 44 at intraperitoneal of dose 12 mg/kg; format: functional; outline: as §3
Mus musculus [18] = assay: Incidence of disease(mouse type II collagen arthritis) was scored as the percentage of animals within each experimental group that exhibited joint or limb inflammation on day 23 at intraperitoneal dose of 18 mg/kg; format: functional; outline: as §3
Mus musculus [19] = assay: Incidence of disease(mouse type II collagen arthritis) was scored as the percentage of animals within each experimental group that exhibited joint or limb inflammation on day 37 at intraperitoneal of dose 18 mg/kg; format: functional; outline: as §3
Mus musculus [20] = assay: Incidence of disease(mouse type II collagen arthritis) was scored as the percentage of animals within each experimental group that exhibited joint or limb inflammation on day 30 at intraperitoneal of dose 18 mg/kg; format: functional; outline: as §3
Mus musculus [21] = assay: Incidence of disease(mouse type II collagen arthritis) was scored as the percentage of animals within each experimental group that exhibited joint or limb inflammation on day 44 at intraperitoneal of dose 18 mg/kg; format: functional; outline: as §3

## Nc1nc(N)c2nc(CCc3ccc(C(=O)NC(CCC(=O)O)C(=O)O)nc3)cnc2n1 (centres undefined)
Mus musculus [1]
  Paw swelling: 2.11 mm
Mus musculus [2]
  Paw swelling: Three animals died
Mus musculus [3]
  Animals: 0%
Mus musculus [4]
  Animals: Three animals died
Mus musculus [5]
  Paw swelling: 2.14 mm
Mus musculus [6]
  Animals: 0%
Mus musculus [7]
  Animals: 0%
Mus musculus [8]
  Paw swelling: 2.07 mm

## CCC(Cc1cnc2nc(N)nc(N)c2n1)c1ccc(C(=O)N[C@@H](CCC(=O)O)C(=O)O)cc1 (some centres undefined) [EDATREXATE]
Mus musculus [1]
  Paw swelling: 2.28 mm
Mus musculus [9]
  Animals: 25%
Mus musculus [10]
  Paw swelling: 2.18 mm
Mus musculus [11]
  Paw swelling: 2.32 mm
Mus musculus [12]
  Paw swelling: 2.24 mm
Mus musculus [13]
  Animals: 25%
Mus musculus [14]
  Paw swelling: 2.18 mm
Mus musculus [15]
  Animals: 38%
Mus musculus [16]
  Paw swelling: 2.19 mm
Mus musculus [17]
  Animals: 50%
Mus musculus [5]
  Paw swelling: 2.26 mm
Mus musculus [18]
  Animals: 12%
Mus musculus [19]
  Animals: 12%
Mus musculus [20]
  Animals: 0%
Mus musculus [21]
  Animals: 12%
Mus musculus [8]
  Paw swelling: 2.34 mm
